In ChEMBL document CHEMBL1134221, “RPR203494 a pyrimidine analogue of the p38 inhibitor RPR200765A with an improved in vitro potency” (Bioorg Med Chem Lett, 2001):

What was measured:
[1] = Inhibitory concentration against lipopolysaccharide induced TNF-alpha release on human monocytes; type: functional
Procedure, shortened: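 Adherent human monocytes (100,000 cells/well) are stimulated with LPS (10 ng/mL) for 18 h, with or without compound. Each experiment is run in quadruplicate. TNF-α is measured by sandwich ELISA, and EC50 is calculated for each compound.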

[2] = Oral bioavailability in rat; type: ADME, organism-based; conditions: in vivo
Procedure, shortened: (§1)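 Rat pharmacokinetics with the compound given alone: an iv arm at 1 mg/kg and an oral arm at 5 mg/kg. Plasma profiles give Cmax, Tmax, AUC, terminal half-life, total clearance and Vdss. Absolute oral bioavailability is derived by comparing the oral and iv exposures.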

[3] = Stability (%) in rat liver microsomes; type: ADME; conditions: read-out: % turnover
[4] = Inhibitory activity against lipopolysaccharide induced TNF-alpha release on human monocytes at a concentration of 300 nM; type: functional
MAP kinase p38 [5] = target: T1, MAP kinase p38 (Mus musculus, UniProt P47811+O08911+Q9WUI1+Q9Z1B7); test: Inhibition of murine Mitogen-activated protein kinase p38; type: protein assay
Procedure, shortened: (§2)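 Mouse p38 enzyme at 40 ng/well, run 1 h at room temperature. ATF-2 substrate is coated onto plates. Buffer is 25 mM Hepes pH 7.7 with 25 mM MgCl2, 2 mM dithiothreitol, 1 mM sodium orthovanadate and ATP. Phospho-ATF-2 is detected with phospho-specific primary antibodies. IC50 is given as mean±SEM of repeat experiments (n=3).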

[6] = Area under curve after intravenous administration (1 mg/kg) in rat; type: ADME, organism-based; conditions: in vivo; procedure, shortened: as §1
[7] = Terminal half life in Rat at a oral dose of 5 mg/kg; type: ADME, organism-based; parameters: dose 5 mg/kg, route oral; conditions: in vivo; procedure, shortened: as §1
[8] = Area under curve in Rat at a oral dose of 5 mg/kg; type: ADME, organism-based; parameters: dose 5 mg/kg, route oral; conditions: in vivo; procedure, shortened: as §1
[9] = Volume distribution after intravenous administration (1 mg/kg) in rat; type: ADME, organism-based; conditions: in vivo, read-out: Vdss; procedure, shortened: as §1
[10] = Plasma clearance after intravenous administration (1 mg/kg) in rat; type: ADME, organism-based; conditions: read-out: Clp (converted); procedure, shortened: as §1
[11] = Terminal half life after intravenous administration (1 mg/kg) in rat; type: ADME, organism-based; conditions: in vivo; procedure, shortened: as §1
[12] = Maximum plasma concentration in Rat at a oral dose of 5 mg/kg; type: ADME, organism-based; parameters: dose 5 mg/kg, route oral; conditions: read-out: CPmax; procedure, shortened: as §1
[13] = T max in Rat at a oral dose of 5 mg/kg; type: ADME, organism-based; parameters: dose 5 mg/kg, route oral; conditions: in vivo; procedure, shortened: as §1
[14] = Oral Bioavailability after intravenous administration (1 mg/kg) in rat; type: ADME, organism-based; conditions: in vivo, 5 mg/kg, in the assay text read “oral administration (5 mg/kg)” for “intravenous administration (1 mg/kg)”; procedure, shortened: as §1
MAP kinase p38 [15] = target: T1, MAP kinase p38; test: Inhibitory activity against p38 kinase (40 ng/well) was determined in mouse; procedure, shortened: as §2

Row | Compound | EC50 [1] | bioavailability [2] | metabolised [3] | other results
1 | COc1cccc(Nc2nccc(-c3[nH]c([C@H]4OC[C@](C)(C(=O)N5CCOCC5)CO4)nc3-c3ccc(F)cc3)n2)c1 | 33 nM | 6% | 54.1% | –
2 | C[C@]1(C(=O)N2CCOCC2)CO[C@H](c2nc(-c3ccc(F)cc3)c(-c3ccnc(NCc4cccs4)n3)[nH]2)OC1 | 70 nM | – | 92% | –
3 | CNc1nccc(-c2[nH]c([C@H]3OC[C@](C)(C(=O)N4CCOCC4)CO3)nc2-c2ccc(F)cc2)n1 | – | – | 8.1% | inhibition at 0.3 µM [4]: 38%
4 | C[C@]1(C(=O)N2CCOCC2)CO[C@H](c2nc(-c3ccc(F)cc3)c(-c3ccnc(NCc4ccc(F)cc4)n3)[nH]2)OC1 | 62 nM | – | 44.6% | –
5 | C[C@]1(C(=O)N2CCOCC2)CO[C@H](c2nc(-c3ccc(F)cc3)c(-c3ccnc(NCCC(=O)O)n3)[nH]2)OC1 | – | – | 3.5% | inhibition at 0.3 µM [4]: 6%
6 | C[C@]1(C(=O)N2CCOCC2)CO[C@H](c2nc(-c3ccc(F)cc3)c(-c3ccnc(NCC(=O)O)n3)[nH]2)OC1 | > 10000 nM | – | – | –
7 | C[C@]1(C(=O)N2CCOCC2)CO[C@H](c2nc(-c3ccc(F)cc3)c(-c3ccnc(NCCO)n3)[nH]2)OC1 | 319 nM | – | 18% | –
8 | COCCCNc1nccc(-c2[nH]c([C@H]3OC[C@](C)(C(=O)N4CCOCC4)CO3)nc2-c2ccc(F)cc2)n1 | 54 nM | 15% | – | IC50 (MAP kinase p38 [5]): 7 nM
9 | C[C@]1(C(=O)N2CCOCC2)CO[C@H](c2nc(-c3ccc(F)cc3)c(-c3ccnc(NCC4CC4)n3)[nH]2)OC1 | 69 nM | – | 87% | –
10 | CCCNc1nccc(-c2[nH]c([C@H]3OC[C@](C)(C(=O)N4CCOCC4)CO3)nc2-c2ccc(F)cc2)n1 | 124 nM | – | – | –
11 | C[C@]1(C(=O)N2CCOCC2)CO[C@H](c2nc(-c3ccc(F)cc3)c(-c3ccnc(Nc4ccncc4)n3)[nH]2)OC1 | 41 nM | – | – | –
12 | C[C@]1(C(=O)N2CCOCC2)CO[C@H](c2nc(-c3ccc(F)cc3)c(-c3ccnc(NC4CC4)n3)[nH]2)OC1 | 60 nM | 29% | 43.6% | IC50 (MAP kinase p38 [5]): 9 nM; AUC [6]: 580 ng·h/mL; half-life [7]: 1.4 h; AUC [8]: 1390 ng·h/mL; Vd [9]: 1.2 L/kg; clearance [10]: 30 mL/min/kg; half-life [11]: 1.2 h; Cmax [12]: 620 ng/mL; Tmax [13]: 0.5 h; bioavailability [14]: 48%
13 | C[C@]1(C(=O)N2CCOCC2)CO[C@H](c2nc(-c3ccc(F)cc3)c(-c3ccnc(N4CCCCC4)n3)[nH]2)OC1 | – | – | 99% | inhibition at 0.3 µM [4]: 26%
14 | CN(C)CCCNc1nccc(-c2[nH]c([C@H]3OC[C@](C)(C(=O)N4CCOCC4)CO3)nc2-c2ccc(F)cc2)n1 | – | – | 18% | inhibition at 0.3 µM [4]: 27%
15 | COc1ccc(CNc2nccc(-c3[nH]c([C@H]4OC[C@](C)(C(=O)N5CCOCC5)CO4)nc3-c3ccc(F)cc3)n2)cc1 | 49 nM | 1% | 23.9% | –
16 | CN(C)CCNc1nccc(-c2[nH]c([C@H]3OC[C@](C)(C(=O)N4CCOCC4)CO3)nc2-c2ccc(F)cc2)n1 | 570 nM | – | 29% | –
17 | C[C@]1(C(=O)N2CCOCC2)CO[C@H](c2nc(-c3ccc(F)cc3)c(-c3ccnc(NCc4ccccc4)n3)[nH]2)OC1 | 12 nM | 24% | 68% | IC50 (MAP kinase p38 [5]): 5 nM
18 | C[C@]1(C(=O)N2CCOCC2)CO[C@H](c2nc(-c3ccc(F)cc3)c(-c3ccnc(N)n3)[nH]2)OC1 | – | – | 17.6% | inhibition at 0.3 µM [4]: 39%
19 | C[C@@H](Nc1nccc(-c2[nH]c([C@H]3OC[C@](C)(C(=O)N4CCOCC4)CO3)nc2-c2ccc(F)cc2)n1)c1ccccc1 | 10 nM | – | 81% | –
20 | C[C@]1(C(=O)N2CCOCC2)CO[C@H](c2nc(-c3ccc(F)cc3)c(-c3ccnc(Nc4cccnc4)n3)[nH]2)OC1 | 231 nM | – | – | –
21 | C[C@]1(C(=O)N2CCOCC2)CO[C@H](c2nc(-c3ccc(F)cc3)c(-c3ccnc(NCCCO)n3)[nH]2)OC1 | 57 nM | 2% | – | –
22 | C[C@]1(C(=O)N2CCOCC2)CO[C@H](c2nc(-c3ccc(F)cc3)c(-c3ccnc(NCc4ccccn4)n3)[nH]2)OC1 | 45 nM | 25% | 25% | –
23 | C[C@H](Nc1nccc(-c2[nH]c([C@H]3OC[C@](C)(C(=O)N4CCOCC4)CO3)nc2-c2ccc(F)cc2)n1)c1ccccc1 | 1.5 nM | 10% | 71% | –
24 | C=CCNc1nccc(-c2[nH]c([C@H]3OC[C@](C)(C(=O)N4CCOCC4)CO3)nc2-c2ccc(F)cc2)n1 | 110 nM | – | 89.1% | –
25 | C[C@]1(C(=O)N2CCOCC2)CO[C@H](c2nc(-c3ccc(F)cc3)c(-c3ccnc(NCCC#N)n3)[nH]2)OC1 | – | – | – | inhibition at 0.3 µM [4]: 28%
26 | CN(C)c1nccc(-c2[nH]c([C@H]3OC[C@](C)(C(=O)N4CCOCC4)CO3)nc2-c2ccc(F)cc2)n1 | – | – | 40.7% | inhibition at 0.3 µM [4]: 8%
27 | C[C@]1(C(=O)N2CCOCC2)CO[C@H](c2nc(-c3ccc(F)cc3)c(-c3ccnc(Nc4ccccc4)n3)[nH]2)OC1 | 54 nM | 29% | 51% | IC50 (MAP kinase p38 [15]): 16 nM
28 | C[C@]1(C(=O)N2CCOCC2)CO[C@H](c2nc(-c3ccc(F)cc3)c(-c3ccnc(NC4CCCCC4)n3)[nH]2)OC1 | 24 nM | – | 98.6% | –
